Data published in ChEMBL document CHEMBL4118142, “Novel amidrazone derivatives: Design, synthesis and activity evaluation” (Bioorg Med Chem, 2018).
Calls of active or inactive are those of the source. The rule behind the calls is not given here.

What was measured:
[1] = target: T1, Acid-sensing ion channel 1 (Rattus norvegicus) (UniProt P55926); test: (§1) Inhibition of ASIC1a in rat articular chondrocytes assessed as decrease in acid-induced intracellular calcium level at 25 uM pretreated with compound followed by acid medium stimulation in presence of voltage gated calcium channel inhibitor nimodipine after 24 hrs by Fluo-3AM dye based laser scanning confocal microscopy relative to control; format: cell-based
T1 sequence (whole entry): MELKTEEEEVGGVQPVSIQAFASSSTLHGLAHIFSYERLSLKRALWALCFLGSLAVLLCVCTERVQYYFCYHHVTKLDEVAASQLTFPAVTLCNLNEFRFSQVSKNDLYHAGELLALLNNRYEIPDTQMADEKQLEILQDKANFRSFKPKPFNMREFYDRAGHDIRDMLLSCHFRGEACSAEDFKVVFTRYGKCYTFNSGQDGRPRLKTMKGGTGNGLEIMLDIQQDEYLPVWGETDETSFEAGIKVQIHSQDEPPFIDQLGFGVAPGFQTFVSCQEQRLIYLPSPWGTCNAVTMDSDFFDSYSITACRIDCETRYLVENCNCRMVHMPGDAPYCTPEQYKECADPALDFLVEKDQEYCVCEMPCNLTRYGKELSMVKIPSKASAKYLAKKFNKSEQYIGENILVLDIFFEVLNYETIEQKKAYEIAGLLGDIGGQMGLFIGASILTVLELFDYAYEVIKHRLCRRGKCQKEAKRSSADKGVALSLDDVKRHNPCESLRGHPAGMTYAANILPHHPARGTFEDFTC
In short: (§2)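 Primary rat articular chondrocytes (1 × 10^5 cells) were grown 24 h, then loaded with 10 μM Fluo-3-AM plus 0.02% Pluronic F-127 for 30 min at 37 °C and washed. Nimodipine (5 μM) was present in the extracellular fluid. Cells were perfused with D-Hank's containing compound, then with Hank's solution at pH 6.0. Confocal fluorescence (ex 488, em 525 nm) was imaged up to 5 min. Result reported as % inhibition of Ca2+ fluorescence intensity.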

[2] = target: T1, Acid-sensing ion channel 1 (Rattus norvegicus); test: Inhibition of acid-induced ASIC1a protein expression in rat articular chondrocytes at 1.563 to 25 uM pretreated for 24 hrs followed by acid medium stimulation at pH 6 for 3 hrs by Western blot analysis; format: cell-based
In short: (§3)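 Primary rat articular chondrocytes in DMEM/10% FBS at 37 °C, 5% CO2 were pretreated with compound for 24 h, then stimulated with acidic medium (pH 6.0) for 3 h. Cells kept at pH 7.4 served as control. Cells were PBS-washed and lysed, and ASIC1a was measured by Western blot with β-actin as internal control. Mean ± SD of three independent experiments.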

[3] = Cytotoxicity against rat articular chondrocytes assessed as decrease in cell viability at 1.563 to 25 uM after 24 hrs by MTT assay
In short: (§4)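 Primary rat articular chondrocytes were seeded at 5 × 10^3 cells/well and incubated 24 h in DMEM with 10% FBS. They were then exposed to compound for 24 h. MTT (5 mg/mL stock) was added for 4 h at 37 °C, formazan was dissolved in DMSO, and OD was read at 492 nm against a cell-free blank. Run in triplicate, three independent experiments, means ± SE.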

[4] = Cytotoxicity against rat articular chondrocytes assessed as decrease in cell viability at 3.125 to 25 uM after 24 hrs by MTT assay; in short: as §4
[5] = target: T1, Acid-sensing ion channel 1 (Rattus norvegicus); test: Inhibition of acid-induced ASIC1a protein expression in rat articular chondrocytes at 3.125 to 50 uM pretreated for 24 hrs followed by acid medium stimulation at pH 6 for 3 hrs by Western blot analysis; format: cell-based; in short: as §3
[6] = target: T2, Acid-sensing ion channel 1 (Rattus norvegicus, UniProt P55926); test: Inhibition of ASIC1a in rat dorsal root ganglion neurons assessed as reduction in peak current preincubated for 120 secs followed by acid medium stimulation at pH 5.5 for 3 secs by automated patch clamp electrophysiology assay
T2 sequence (P55926 whole entry): T1 sequence (whole entry)

[7] = target: T1, Acid-sensing ion channel 1 (Rattus norvegicus); test: as §1, with “50” for “25”; format: cell-based; in short: as §2
[8] = Cytotoxicity against rat articular chondrocytes assessed as decrease in cell viability at 50 uM after 24 hrs by MTT assay; in short: as §4
[9] = target: T2, Acid-sensing ion channel 1; test: Inhibition of ASIC1 in Sprague-Dawley rat articular chondrocytes assessed as decrease in acid-induced intracellular calcium level by Fluo-3AM dye based laser scanning confocal microscopy; format: cell-based
In short: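 Primary rat articular chondrocytes were seeded at 1 × 10^5 cells and used after 24 h. Cells were loaded with 10 µM Fluo-3-AM plus 0.02% Pluronic F-127 for 30 min at 37 °C, washed, and kept with 5 µM nimodipine in the extracellular fluid. They were perfused with D-Hank's, then compound, then pH 6.0 Hank's. Confocal readout at ex 488/em 525 nm over 5 min gave the fluorescence-intensity inhibition rate.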

Row | SMILES | inhibition [1] | inhibition of ASIC1a protein expression (active/not active) [2] | inhibition [5] | Activity [3] | other results
1 | N=C(NN)c1ccc2cc(/C=C/c3cccc(Cl)c3)ccc2c1 | 59.5% | Active |  | Non-Toxic | 
2 | COc1ccc(/C=C/c2ccc3cc(C(=N)NN)ccc3c2)cc1 | 68.9% |  | Active |  | Activity [4]: Non-Toxic
3 | CC(C)C1c2cc(C3CC3c3ccc4cc(C(=N)N)ccc4c3)ccc2CCN1C (centres undefined) |  |  |  |  | IC50 [6]: 2000 nM
4 | Cc1ccc(/C=C/c2ccc3cc(C(=N)NN)ccc3c2)cc1 |  |  | Active |  | inhibition [7]: 63.2%; Activity [8]: Toxic
5 | N=C(NN)c1ccc2cc(/C=C/c3ccc(Cl)cc3)ccc2c1 |  |  | Active |  | inhibition [7]: 20.8%; Activity [4]: Non-Toxic
6 | N=C(N)NC(=O)c1nc(Cl)c(N)nc1N [AMILORIDE] |  |  |  |  | IC50 [9]: 30.2 µM

The next lines start with results.

Row | inhibition [1] | inhibition of ASIC1a protein expression (active/not active) [2] | inhibition [5] | SMILES | Activity [3] | other results
7 | 33.4% | Active |  | N=C(NN)c1ccc2cc(/C=C/c3ccccc3)ccc2c1 | Non-Toxic | 
8 |  | inactive |  | N=C(NN)c1ccc2cc(/C=C/c3ccc(F)cc3)ccc2c1 | Non-Toxic | 
9 | 52.1% | Active |  | N=C(NN)c1ccc2cc(/C=C/c3ccccc3F)ccc2c1 | Non-Toxic | 
10 |  | Active |  | N=C(NN)c1ccc2cc(/C=C/c3cccc(F)c3)ccc2c1 | Non-Toxic | 
